Laboratory results: ChEMBL document CHEMBL4325822, “Discovery of a tetrazolyl β-carboline with in vitro and in vivo osteoprotective activity under estrogen-deficient conditions” (Medchemcomm, 2018)
The source made the active and inactive calls. The calls are words filed in the database; no cut-off is given here.

Tests used:
[1] = Induction of osteoblast differentiation in Sprague-Dawley rat calvarial osteoblasts assessed as alkaline phosphatase activity after 48 hrs using PNPP as substrate by spectrophotometric method; format: functional, cell-based; details: calvarial osteoblast
Procedure, shortened: (§1)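 Calvarial osteoblasts at 2 × 10³ cells/well. Treated 48 h with varied concentrations in differentiation medium (5% charcoal-treated FBS, 10 mM β-glycerophosphate, 50 µg·mL⁻¹ ascorbic acid). Total ALP read with PNPP substrate at 405 nm. Cell-free wells check for compound interference with substrate or absorbance.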

Calvarial osteoblast [2] = test: Induction of osteoblast differentiation in Sprague-Dawley rat calvarial osteoblasts assessed as alkaline phosphatase activity at 0.000001 to 1 uM after 48 hrs using PNPP as substrate by spectrophotometric method relative to control; format: functional, cell-based; procedure, shortened: as §1
Calvarial osteoblast [3] = test: Induction of osteoblast differentiation in Sprague-Dawley rat calvarial osteoblasts assessed as alkaline phosphatase activity at 10 nM after 48 hrs using PNPP as substrate by spectrophotometric method relative to control; format: functional; procedure, shortened: as §1

Row | EC50 [1] | Emax (Calvarial osteoblast [2]) | Emax (Calvarial osteoblast [3]) | SMILES
1 | Not Active | inactive | – | COC(=O)CNC(c1nc(C(=O)OC)cc2c1[nH]c1ccccc12)c1nnnn1C(C)(C)C (stereo unspecified)
2 | Not Active | – | inactive | CCN1CCN(C(c2nc(C(=O)OC)cc3c2[nH]c2ccccc23)c2nnnn2C(C)(C)C)CC1 (stereo unspecified)
3 | Not Active | inactive | – | CCOC(=O)c1cc2c([nH]c3ccccc32)c(C(c2nnnn2C(C)(C)C)N2CCN(Cc3ccc4c(c3)OCO4)CC2)n1 (stereo unspecified)
